Test results from ChEMBL document CHEMBL3259728, “Design, synthesis and biological evaluation of some novel substituted quinazolines as antitumor agents” (2014).

Assays:
Type in all cases: functional
[1] = Growth inhibition of human BT549 cells assessed as cell growth at 10^-5 M after 48 hrs by SRB assay; settings: BT-549, 48 h, read-out: Activity
In short: (§1)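 Five-dose NCI panel protocol. Each dose (10^-4 to 10^-8 M, 10-fold steps) was given as 48 h continuous exposure, and protein was measured by SRB staining. Percentage growth at each level is [(Ti−Tz)/(C−Tz)]×100, where Tz is time-zero absorbance and C is untreated control.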

[2] = test system: IGROV-1; experiment: Growth inhibition of human IGROV1 cells assessed as cell growth at 10^-8 M after 48 hrs by SRB assay; settings: IGROV-1, 48 h, read-out: Activity
[3] = test system: SNB-19; experiment: Growth inhibition of human SNB19 cells assessed as cell growth at 10^-8 M after 48 hrs by SRB assay; settings: SNB-19, 48 h, read-out: Activity
[4] = test system: NCI-H460; experiment: Growth inhibition of human NCI-H460 cells assessed as cell growth at 10^-8 M after 48 hrs by SRB assay; settings: NCI-H460, 48 h, read-out: Activity
[5] = test system: SR; experiment: Growth inhibition of human SR cells assessed as cell growth at 10^-8 M after 48 hrs by SRB assay; settings: read-out: Activity
[6] = test system: A498; experiment: Growth inhibition of human A498 cells assessed as cell growth at 10^-5 M after 48 hrs by SRB assay; settings: A498, 48 h, read-out: Activity; in short: as §1
[7] = test system: MDA-MB-468; experiment: Growth inhibition of human MDA-MB-468 cells assessed as cell growth at 10^-6 M after 48 hrs by SRB assay; settings: MDA-MB-468, 48 h, read-out: Activity
[8] = Growth inhibition of human BT549 cells assessed as cell growth at 10^-6 M after 48 hrs by SRB assay; settings: BT-549, 48 h, read-out: Activity; in short: as §1
[9] = test system: DU-145; experiment: Growth inhibition of human DU145 cells assessed as cell growth at 10^-6 M after 48 hrs by SRB assay; settings: DU-145, 48 h, read-out: Activity
[10] = test system: SNB-75; experiment: Growth inhibition of human SNB75 cells assessed as cell growth at 10^-4 M after 48 hrs by SRB assay; settings: SNB-75, 48 h, read-out: Activity
[11] = test system: NCI-H226; experiment: Growth inhibition of human NCI-H226 cells assessed as cell growth at 10^-4 M after 48 hrs by SRB assay; settings: NCI-H226, 48 h, read-out: Activity
[12] = Growth inhibition of human LOXIMVI cells assessed as cell growth at 10^-5 M after 48 hrs by SRB assay; settings: LOX IMVI, read-out: Activity
[13] = test system: DU-145; experiment: Growth inhibition of human DU145 cells assessed as cell growth at 10^-8 M after 48 hrs by SRB assay; settings: DU-145, 48 h, read-out: Activity
[14] = test system: IGROV-1; experiment: Cytotoxicity against human IGROV1 cells after 48 hrs by SRB assay; settings: IGROV-1, 48 h
In short: (§2)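 NCI 60-cell-line panel of human tumour lines from nine cancer types. Continuous 48 h exposure at five 10-fold dilutions from 10^-4 to 10^-8 M, with 5-FU as positive control. SRB protein stain read spectrophotometrically at time zero, untreated control and each concentration. GI50, TGI and LC50 were derived from the [(Ti−Tz)/(C−Tz)]×100 growth relations, and out-of-range values are given as > or < the tested limits.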

[15] = test system: U-251; experiment: Cytotoxicity against human U251 cells after 48 hrs by SRB assay; settings: U-251, 48 h
In short: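 NCI 60-cell-line panel, 48 h continuous exposure to five 10-fold dilutions from 10^-4 to 10^-8 M. SRB protein staining was read spectrophotometrically, with time-zero, untreated-control and treated absorbances. GI50, TGI and LC50 were derived from the percentage-growth formulas. Values outside the tested range are expressed as more or less than the maximum or minimum concentration.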

[16] = test system: RXF 393; experiment: Cytotoxicity against human RXF393 cells after 48 hrs by SRB assay; settings: RXF 393, 48 h; in short: as §2
[17] = test system: NCI-H322M; experiment: Growth inhibition of human NCI-H322M cells assessed as cell growth at 10^-6 M after 48 hrs by SRB assay; settings: read-out: Activity
[18] = test system: NCI-H23; experiment: Growth inhibition of human NCI-H23 cells assessed as cell growth at 10^-6 M after 48 hrs by SRB assay; settings: NCI-H23, 48 h, read-out: Activity
[19] = Growth inhibition of human MOLT4 cells assessed as cell growth at 10^-6 M after 48 hrs by SRB assay; settings: MOLT-4, 48 h, read-out: Activity
[20] = Growth inhibition of human NCI-ADR-RES cells assessed as cell growth at 10^-7 M after 48 hrs by SRB assay; settings: read-out: Activity
[21] = Growth inhibition of human OVCAR3 cells assessed as cell growth at 10^-7 M after 48 hrs by SRB assay; settings: OVCAR-3, 48 h, read-out: Activity
[22] = Growth inhibition of human UACC257 cells assessed as cell growth at 10^-7 M after 48 hrs by SRB assay; settings: UACC-257, 48 h, read-out: Activity
[23] = test system: SNB-75; experiment: Growth inhibition of human SNB75 cells assessed as cell growth at 10^-7 M after 48 hrs by SRB assay; settings: SNB-75, 48 h, read-out: Activity
[24] = Growth inhibition of human SF539 cells assessed as cell growth at 10^-7 M after 48 hrs by SRB assay; settings: SF-539, 48 h, read-out: Activity
[25] = test system: NCI-H460; experiment: Growth inhibition of human NCI-H460 cells assessed as cell growth at 10^-7 M after 48 hrs by SRB assay; settings: NCI-H460, 48 h, read-out: Activity
[26] = Growth inhibition of human UO31 cells assessed as cell growth at 10^-8 M after 48 hrs by SRB assay; settings: UO-31, 48 h, read-out: Activity
[27] = test system: NCI-H226; experiment: Cytotoxicity against human NCI-H226 cells after 48 hrs by SRB assay; settings: NCI-H226, 48 h; in short: as §2
[28] = Growth inhibition of human Hs578T cells assessed as cell growth at 10^-4 M after 48 hrs by SRB assay; settings: Hs-578T, read-out: Activity
[29] = test system: SN12C; experiment: Growth inhibition of human SN12C cells assessed as cell growth at 10^-4 M after 48 hrs by SRB assay; settings: read-out: Activity
[30] = test system: 786-0; experiment: Growth inhibition of human 786-0 cells assessed as cell growth at 10^-4 M after 48 hrs by SRB assay; settings: 786-0, 48 h, read-out: Activity; in short: as §1
[31] = read-out: LC50 (the source's name)
[32] = read-out: pLC50 (the source's name) (converted)

Work on `Cc1ccc(-c2nc3ccc(Cl)cc3c(=O)n2/N=C/c2ccccc2)cc1` yielded a growth at 10 µM [1] of 90%, a growth at 0.01 µM [2] of 94% and a growth at 0.01 µM [3] of 96%. The growth at 0.01 µM [4] was 100%, the growth at 0.01 µM [5] was 96% and the growth at 10 µM [6] was 40%. It also gave a growth at 1 µM [7] of 92%, a growth at 1 µM [8] of 103% and a growth at 1 µM [9] of 96%. It also gave a growth at 100 µM [10] of -43%, a growth at 100 µM [11] of 18% and a growth at 10 µM [12] of 63%. The growth at 0.01 µM [13] was 97%, the GI50 ([14]; read-out: GI50) was 3.69 µM and the CC50 [14, 31] was greater than 100 µM. The TGI ([14]; read-out: TGI) was greater than 100 µM, the GI50 ([14]; read-out: pGI50 (converted)) was 3.72 µM and the CC50 [14, 32] was greater than 100 µM. It also gave a TGI ([14]; read-out: pTGI) greater than 100 µM, a GI50 ([15]; read-out: GI50) of 5.05 µM and a CC50 [15, 31] greater than 100 µM. For the same molecule, the TGI ([15]; read-out: TGI) was greater than 100 µM, the GI50 ([15]; read-out: pGI50 (converted)) was 5.01 µM and the CC50 [15, 32] was greater than 100 µM. It also gave a TGI ([15]; read-out: pTGI) greater than 100 µM, a GI50 ([16]; read-out: GI50) of 6.46 µM and a CC50 [16, 31] greater than 100 µM. For the same molecule, the TGI ([16]; read-out: TGI) was greater than 100 µM, the GI50 ([16]; read-out: pGI50 (converted)) was 6.46 µM and the CC50 [16, 32] was greater than 100 µM. It also gave a TGI ([16]; read-out: pTGI) greater than 100 µM, a growth at 1 µM [17] of 82% and a growth at 1 µM [18] of 87%. It also gave a growth at 1 µM [19] of 99%, a growth at 0.1 µM [20] of 95% and a growth at 0.1 µM [21] of 96%. It also gave a growth at 0.1 µM [22] of 99%, a growth at 0.1 µM [23] of 81% and a growth at 0.1 µM [24] of 97%. It also gave a growth at 0.1 µM [25] of 99%, a growth at 0.01 µM [26] of 77% and a GI50 ([27]; read-out: GI50) of 5.14 µM. It also gave a CC50 [27, 31] greater than 100 µM, a TGI ([27]; read-out: TGI) greater than 100 µM and a GI50 ([27]; read-out: pGI50 (converted)) of 5.13 µM. It also gave a CC50 [27, 32] greater than 100 µM, a TGI ([27]; read-out: pTGI) greater than 100 µM and a growth at 100 µM [28] of -9%. It also gave a growth at 100 µM [29] of 42% and a growth at 100 µM [30] of 17%.
